From ChEMBL document CHEMBL4145460, “Discovery of novel high potent and cellular active ADC type PTP1B inhibitors with selectivity over TC-PTP via modification interacting with C site” (Eur J Med Chem, 2018)
pIC50: −log10 of the molar value.

Experiments:
[1] = molecular target: T1, Tyrosine-protein phosphatase non-receptor type 1 (Homo sapiens, UniProt P18031); experiment: Inhibition of recombinant human PTP1B using pNNP as substrate after 30 mins
T1 sequence (P18031 whole entry): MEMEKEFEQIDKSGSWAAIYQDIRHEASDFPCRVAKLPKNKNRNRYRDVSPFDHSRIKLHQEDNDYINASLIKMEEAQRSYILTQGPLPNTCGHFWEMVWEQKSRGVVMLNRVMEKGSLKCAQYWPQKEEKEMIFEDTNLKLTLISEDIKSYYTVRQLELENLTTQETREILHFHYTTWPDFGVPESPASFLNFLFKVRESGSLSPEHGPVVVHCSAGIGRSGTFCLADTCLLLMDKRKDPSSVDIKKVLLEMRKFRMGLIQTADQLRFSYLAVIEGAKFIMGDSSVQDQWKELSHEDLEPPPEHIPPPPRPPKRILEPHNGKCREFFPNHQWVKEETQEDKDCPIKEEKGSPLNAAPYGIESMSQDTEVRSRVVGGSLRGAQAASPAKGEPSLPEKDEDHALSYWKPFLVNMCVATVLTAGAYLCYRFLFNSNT

[2] = tested on: L6; experiment: Antidiabetic activity in rat L6 cells assessed as increase in insulin-stimulated 2-NBDG uptake at 0.5 uM after 30 mins by fluorescent assay relative to control; assay type: functional
Outline: (§1)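 Differentiated L6 myotubes rinsed with warm PBS, serum-starved (serum-free DMEM 3 h, 37 °C; figure legend says 2 h), then exposed to compound at […] for 4 h. Insulin 10 nM for 10 min at 37 °C in Krebs-Ringer phosphate buffer pH 7.4, then 2-NBDG added. Uptake read after 30 min by fluorescence at ex 485/em 535 nm. Background from cells with drug but no 2-NBDG. n = 3, mean ± SEM.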

[3] = molecular target: T2, Tyrosine-protein phosphatase non-receptor type 6 (Homo sapiens, UniProt P29350); experiment: Inhibition of human GST-tagged SHP1 (244 to 570 residues) expressed in Escherichia coli BL21-CondenPlus (DE3) using pNNP as substrate
[4] = tested on: L6; experiment: Antidiabetic activity in rat L6 cells assessed as increase in insulin-stimulated 2-NBDG uptake at 2.5 uM after 30 mins by fluorescent assay relative to control; assay type: functional; outline: as §1
[5] = species: Homo sapiens; experiment: Selective ratio of IC50 for human TCPTP to IC50 for recombinant human PTP1B
Outline: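 Ratio of TCPTP IC50 to PTP1B IC50. Both measured with the same pNPP assay: 2 mM pNPP, pH 6.5 with DTT and EDTA, 30 min at 37 °C, NaOH stop, A405, logit-derived IC50.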

[6] = molecular target: T3, Receptor-type tyrosine-protein phosphatase F (Homo sapiens, UniProt P10586); experiment: Inhibition of human GST-tagged LAR D1 (1275 to 1613 residues) expressed in Escherichia coli BL21-CondenPlus (DE3) using pNNP as substrate
[7] = tested on: L6; experiment: Antidiabetic activity in rat L6 cells assessed as increase in insulin-stimulated 2-NBDG uptake at 10 uM after 30 mins by fluorescent assay relative to control; assay type: functional; outline: as §1
[8] = molecular target: T4, Tyrosine-protein phosphatase non-receptor type 11 (Homo sapiens, UniProt Q06124); experiment: Inhibition of human GST-tagged SHP2 ([…] residues) expressed in Escherichia coli BL21-CondenPlus (DE3) using pNNP as substrate
T4 sequence (Q06124 whole entry): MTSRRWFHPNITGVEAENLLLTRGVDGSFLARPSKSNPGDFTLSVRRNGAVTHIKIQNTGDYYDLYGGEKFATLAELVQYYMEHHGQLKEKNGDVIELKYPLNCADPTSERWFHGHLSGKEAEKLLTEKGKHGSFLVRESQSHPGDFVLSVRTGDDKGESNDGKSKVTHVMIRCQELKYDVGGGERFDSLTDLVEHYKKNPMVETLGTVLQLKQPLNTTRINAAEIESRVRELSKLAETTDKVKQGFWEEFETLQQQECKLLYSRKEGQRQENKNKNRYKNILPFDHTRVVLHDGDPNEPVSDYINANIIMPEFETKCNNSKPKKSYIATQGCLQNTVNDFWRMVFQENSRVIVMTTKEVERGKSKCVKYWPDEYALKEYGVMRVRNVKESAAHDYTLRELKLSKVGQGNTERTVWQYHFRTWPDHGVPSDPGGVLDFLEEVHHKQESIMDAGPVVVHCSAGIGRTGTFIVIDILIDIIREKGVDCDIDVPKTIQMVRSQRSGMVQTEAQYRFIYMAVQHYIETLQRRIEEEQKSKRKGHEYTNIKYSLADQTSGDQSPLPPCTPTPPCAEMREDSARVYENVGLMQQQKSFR

[9] = molecular target: T5, Tyrosine-protein phosphatase non-receptor type 2 (Homo sapiens, UniProt P17706); experiment: Inhibition of human TCPTP using pNNP as substrate after 30 mins
T5 sequence (P17706 whole entry): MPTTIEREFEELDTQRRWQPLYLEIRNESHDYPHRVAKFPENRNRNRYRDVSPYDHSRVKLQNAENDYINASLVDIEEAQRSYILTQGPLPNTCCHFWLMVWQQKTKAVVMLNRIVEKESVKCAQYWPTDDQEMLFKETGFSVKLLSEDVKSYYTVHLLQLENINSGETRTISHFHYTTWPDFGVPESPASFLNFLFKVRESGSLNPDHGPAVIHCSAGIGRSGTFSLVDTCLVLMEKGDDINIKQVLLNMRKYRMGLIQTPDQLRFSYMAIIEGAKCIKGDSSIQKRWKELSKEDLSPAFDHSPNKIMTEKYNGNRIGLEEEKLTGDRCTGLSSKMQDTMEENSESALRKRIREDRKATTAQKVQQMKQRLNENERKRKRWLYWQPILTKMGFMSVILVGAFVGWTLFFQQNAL

[10] = molecular target: T6, Tyrosine-protein phosphatase non-receptor type 1 (Homo sapiens) (UniProt P18031); experiment: Inhibition of recombinant human PTP1B at 25 uM using pNNP as substrate after 30 mins relative to control
T6 sequence (whole entry): T1 sequence (P18031 whole entry)
Outline: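 Recombinant PTP1B, 30 nM, with 2 mM pNPP, 1 mM dithiothreitol and 1 mM EDTA at pH 6.5. Compounds delivered from DMSO. Incubated 30 min at 37 °C, stopped with 2.5 M NaOH, pNP read at 405 nm.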

[11] = molecular target: T7, Tyrosine-protein phosphatase non-receptor type 11 (Homo sapiens) (UniProt Q06124); experiment: Inhibition of human GST-tagged SHP2 ([…] residues) expressed in Escherichia coli BL21-CondenPlus (DE3) at 25 uM using pNNP as substrate relative to control
T7 sequence (whole entry): T4 sequence (Q06124 whole entry)

[12] = molecular target: T3, Receptor-type tyrosine-protein phosphatase F; experiment: Inhibition of human GST-tagged LAR D1 (1275 to 1613 residues) expressed in Escherichia coli BL21-CondenPlus (DE3) at 25 uM using pNNP as substrate relative to control
[13] = molecular target: T2, Tyrosine-protein phosphatase non-receptor type 6; experiment: Inhibition of human GST-tagged SHP1 (244 to 570 residues) expressed in Escherichia coli BL21-CondenPlus (DE3) at 25 uM using pNNP as substrate relative to control

T2 sequence (P29350 whole entry, the tested form may be a part): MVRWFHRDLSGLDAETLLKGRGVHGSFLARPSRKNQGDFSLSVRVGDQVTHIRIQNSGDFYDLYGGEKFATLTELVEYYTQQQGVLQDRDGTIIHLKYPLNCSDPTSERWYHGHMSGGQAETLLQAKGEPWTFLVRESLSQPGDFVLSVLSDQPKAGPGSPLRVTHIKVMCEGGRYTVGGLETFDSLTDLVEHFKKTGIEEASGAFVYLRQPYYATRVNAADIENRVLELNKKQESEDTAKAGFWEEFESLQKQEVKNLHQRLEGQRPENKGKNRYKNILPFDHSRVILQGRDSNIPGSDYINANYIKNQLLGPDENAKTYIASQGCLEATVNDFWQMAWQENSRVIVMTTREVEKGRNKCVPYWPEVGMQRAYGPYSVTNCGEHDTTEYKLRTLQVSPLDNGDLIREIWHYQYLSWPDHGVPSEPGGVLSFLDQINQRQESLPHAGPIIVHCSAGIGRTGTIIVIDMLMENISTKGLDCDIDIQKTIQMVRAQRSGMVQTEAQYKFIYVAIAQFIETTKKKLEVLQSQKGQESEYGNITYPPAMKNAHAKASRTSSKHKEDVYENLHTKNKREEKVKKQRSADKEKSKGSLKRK
T3 sequence (P10586 whole entry, the tested form may be a part): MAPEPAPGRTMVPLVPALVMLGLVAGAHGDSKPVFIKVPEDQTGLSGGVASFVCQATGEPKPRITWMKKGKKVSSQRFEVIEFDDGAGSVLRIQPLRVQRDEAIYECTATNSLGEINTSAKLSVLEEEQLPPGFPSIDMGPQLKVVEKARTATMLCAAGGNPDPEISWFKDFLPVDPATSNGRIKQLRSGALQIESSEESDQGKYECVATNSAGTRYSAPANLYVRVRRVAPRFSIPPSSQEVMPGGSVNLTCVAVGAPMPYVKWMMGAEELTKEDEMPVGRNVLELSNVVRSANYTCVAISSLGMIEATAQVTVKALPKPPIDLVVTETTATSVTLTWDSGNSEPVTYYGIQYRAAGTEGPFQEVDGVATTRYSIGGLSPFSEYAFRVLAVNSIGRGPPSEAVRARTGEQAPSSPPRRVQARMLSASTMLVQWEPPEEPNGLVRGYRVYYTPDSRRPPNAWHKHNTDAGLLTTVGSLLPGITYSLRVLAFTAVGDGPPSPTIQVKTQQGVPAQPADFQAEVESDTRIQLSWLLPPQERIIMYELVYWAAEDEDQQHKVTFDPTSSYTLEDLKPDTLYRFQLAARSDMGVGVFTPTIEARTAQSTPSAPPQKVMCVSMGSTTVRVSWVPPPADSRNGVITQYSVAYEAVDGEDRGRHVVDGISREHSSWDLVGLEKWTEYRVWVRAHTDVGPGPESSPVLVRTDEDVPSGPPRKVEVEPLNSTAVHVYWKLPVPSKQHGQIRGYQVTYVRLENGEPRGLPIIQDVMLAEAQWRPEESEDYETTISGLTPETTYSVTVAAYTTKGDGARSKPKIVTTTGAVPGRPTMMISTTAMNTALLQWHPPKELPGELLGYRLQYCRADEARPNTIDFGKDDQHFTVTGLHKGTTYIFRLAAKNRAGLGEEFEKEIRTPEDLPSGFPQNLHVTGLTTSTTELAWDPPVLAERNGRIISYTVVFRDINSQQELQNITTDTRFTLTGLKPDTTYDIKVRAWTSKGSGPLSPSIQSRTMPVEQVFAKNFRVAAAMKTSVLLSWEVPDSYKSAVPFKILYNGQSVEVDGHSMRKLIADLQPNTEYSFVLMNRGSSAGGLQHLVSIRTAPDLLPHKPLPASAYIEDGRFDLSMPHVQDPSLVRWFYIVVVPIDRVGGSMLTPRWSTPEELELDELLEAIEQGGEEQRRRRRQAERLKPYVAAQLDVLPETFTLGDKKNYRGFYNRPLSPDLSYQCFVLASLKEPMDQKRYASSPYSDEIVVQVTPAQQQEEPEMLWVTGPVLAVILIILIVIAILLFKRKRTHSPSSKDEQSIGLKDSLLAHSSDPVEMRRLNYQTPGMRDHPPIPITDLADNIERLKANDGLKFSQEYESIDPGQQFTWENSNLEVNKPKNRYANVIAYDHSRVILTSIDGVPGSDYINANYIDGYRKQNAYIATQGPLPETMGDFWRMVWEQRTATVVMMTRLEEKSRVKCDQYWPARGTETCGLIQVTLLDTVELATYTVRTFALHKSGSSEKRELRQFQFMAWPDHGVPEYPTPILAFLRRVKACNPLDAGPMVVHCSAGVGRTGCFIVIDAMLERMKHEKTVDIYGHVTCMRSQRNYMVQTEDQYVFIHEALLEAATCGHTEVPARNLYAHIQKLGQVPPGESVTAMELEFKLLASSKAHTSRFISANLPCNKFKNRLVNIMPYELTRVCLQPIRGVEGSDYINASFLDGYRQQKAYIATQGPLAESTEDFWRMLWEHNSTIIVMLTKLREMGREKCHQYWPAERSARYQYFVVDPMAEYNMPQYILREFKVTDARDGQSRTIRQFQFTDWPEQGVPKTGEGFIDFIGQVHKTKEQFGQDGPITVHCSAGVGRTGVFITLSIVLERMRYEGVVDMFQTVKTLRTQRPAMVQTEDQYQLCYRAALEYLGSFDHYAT

Row | Structure (SMILES) | pIC50 [1] | pIC50 [3] | Ratio IC50 [5] | pIC50 [9] | also measured
1 | CCOc1cc(NS(C)(=O)=O)c(OCC)cc1CNC(=O)Nc1ccc(OCC)c(C(=O)Nc2ccc(OC)c(OC)c2)c1 | 7.18 | 6.07 | 5.9 | 6.41 | Activity [2]: 6.6%; Activity [4]: 18.7%; pIC50 [6]: 5.13; Activity [7]: 25.8%; pIC50 [8]: 5.80
2 | CCNC(=O)c1cc(NC(=O)NCc2cc(OCC)c(NS(C)(=O)=O)cc2OCC)ccc1OCC | 6.77 |  |  |  | 
3 | CCOc1cc(NS(C)(=O)=O)c(OCC)cc1CNC(=O)Nc1ccc(OCC)c(C(=O)Nc2ccc(OC)cc2)c1 |  |  |  |  | inhibition [10]: < 50%
4 | CCOc1cc(NS(C)(=O)=O)c(OCC)cc1CNC(=O)Nc1ccc(OCC)c(C(=O)NC)c1 | 6.78 |  | 45.9 | 5.12 | inhibition [11]: < 50%; inhibition [12]: < 50%; inhibition [13]: < 50%
5 | CCOc1cc(NS(C)(=O)=O)c(OCC)cc1CNC(=O)Nc1ccc(OCC)c(C(=O)Nc2ccccc2)c1 |  |  |  |  | inhibition [10]: < 50%
6 | CCOc1cc(NS(C)(=O)=O)c(OCC)cc1CNC(=O)Nc1ccc(OCC)c(C(=O)Nc2cccc(OC)c2)c1 | 6.01 |  |  |  | 
7 | CCCNC(=O)c1cc(NC(=O)NCc2cc(OCC)c(NS(C)(=O)=O)cc2OCC)ccc1OCC | 6.73 | 5.06 | 10.9 | 5.69 | inhibition [11]: < 50%; inhibition [12]: < 50%
8 | CCOc1cc(NS(C)(=O)=O)c(OCC)cc1CNC(=O)Nc1ccc(OCC)c(C(=O)Nc2ccc(C)cc2)c1 | 6.68 | 5.53 | 4.1 | 6.06 | inhibition [11]: < 50%; pIC50 [6]: 5.16
9 | CCCOc1ccc(NC(=O)NCc2cc(OCC)c(NS(C)(=O)=O)cc2OCC)cc1C(=O)OC | 7.17 | 5.46 | 17.3 | 5.93 | inhibition [12]: < 50%; pIC50 [8]: 5.11
10 | CCCCOc1ccc(NC(=O)NCc2cc(OCC)c(NS(C)(=O)=O)cc2OCC)cc1C(=O)OC | 6.15 |  |  |  | 
11 | CCOc1cc(NS(C)(=O)=O)c(OCC)cc1CNC(=O)Nc1ccc(OCC)c(C(=O)OC)c1 | 7.73 | 5.96 | 36 | 6.17 | Activity [2]: 16.2%; Activity [4]: 22.4%; pIC50 [6]: 5.27; Activity [7]: 22.9%; pIC50 [8]: 6.04
